From ChEMBL document CHEMBL1137637, “Quinuclidine derivatives as potential antiparasitics” (Antimicrob Agents Chemother, 2007)
Values after ≈ are worked out from the molar mass of the structure shown.

Experiments:
Leishmania amazonensis [1] = experiment: Inhibition of sterol biosynthesis in Leishmania mexicana amazonensis promastigotes assessed as reduction in endogenous 5-dehydro episterol level at 0.3 uM after 96 hrs by gas-liquid chromatography; assay type: functional; design: scale not given: the % may be the effect or the level left
How it was run: (§1)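 Promastigotes grown in liver infusion-tryptose medium with lactalbumin and 10% fetal calf serum at 26°C, static; drug added at 0.5 × 10⁷ to 1 × 10⁷ cells/ml and cells exposed for 96 h. Total lipids extracted; neutral lipids separated from polar lipids by silicic acid column chromatography; free sterols quantified by capillary gas-liquid chromatography and mass spectrometry as mass % of total sterols.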

Leishmania amazonensis [2] = experiment: Inhibition of sterol biosynthesis in Leishmania mexicana amazonensis promastigotes assessed as reduction in exogenous cholesterol level at 0.3 uM after 96 hrs by gas-liquid chromatography; assay type: functional; design: scale not given: the % may be the effect or the level left; how it was run: as §1
[3] = target: T1, Farnesyltransferase, putative (Leishmania major, UniProt Q4Q5W4); experiment: Inhibition of Leishmania major recombinant squalene synthase expressed in Escherichia coli by liquid scintillation counter
T1 sequence (Q4Q5W4 whole entry): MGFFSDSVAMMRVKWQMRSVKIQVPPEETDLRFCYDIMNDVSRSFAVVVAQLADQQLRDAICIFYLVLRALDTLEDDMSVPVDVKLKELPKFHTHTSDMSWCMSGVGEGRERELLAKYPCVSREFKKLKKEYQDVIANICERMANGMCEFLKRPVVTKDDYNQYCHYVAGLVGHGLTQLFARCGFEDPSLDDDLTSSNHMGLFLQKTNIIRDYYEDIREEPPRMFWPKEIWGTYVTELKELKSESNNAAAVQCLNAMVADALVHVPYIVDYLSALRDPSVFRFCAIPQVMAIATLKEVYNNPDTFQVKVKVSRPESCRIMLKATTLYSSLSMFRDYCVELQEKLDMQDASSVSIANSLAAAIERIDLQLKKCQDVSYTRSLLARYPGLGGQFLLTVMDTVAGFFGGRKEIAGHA
How it was run: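 Soluble E. coli extract expressing L. major SQS truncated by 16 N-terminal and 40 C-terminal residues. Buffer: 50 mM phosphate pH 7.4, 20 mM MgCl2, 5 mM CHAPS, 1% Tween 80, 10 mM DTT, BSA, 0.25 mM NADPH, and a glucose-6-phosphate/G6PDH regenerating system. Substrate 0.5 μM radiolabelled farnesyl pyrophosphate. Squalene band counted by scintillation. IC50 from hyperbolic plot of five concentrations in duplicate, usually run twice.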

Squalene synthase [4] = target: T2, Squalene synthase (Homo sapiens, UniProt P37268); experiment: Inhibition of human recombinant squalene synthase expressed in Escherichia coli BL21(DE3 pLysS) by liquid scintillation counter
T2 sequence (P37268 whole entry): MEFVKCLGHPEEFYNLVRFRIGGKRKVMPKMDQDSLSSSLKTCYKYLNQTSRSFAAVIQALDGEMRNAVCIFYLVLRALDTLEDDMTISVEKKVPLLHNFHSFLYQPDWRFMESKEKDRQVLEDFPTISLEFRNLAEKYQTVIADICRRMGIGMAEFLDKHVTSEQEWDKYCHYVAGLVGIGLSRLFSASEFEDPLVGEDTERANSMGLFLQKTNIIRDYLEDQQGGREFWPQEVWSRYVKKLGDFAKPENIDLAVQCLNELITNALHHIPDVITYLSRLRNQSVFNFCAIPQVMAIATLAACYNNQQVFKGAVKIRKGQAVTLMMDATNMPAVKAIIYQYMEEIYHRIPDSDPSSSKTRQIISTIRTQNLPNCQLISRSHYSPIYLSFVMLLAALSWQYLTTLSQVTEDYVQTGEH
How it was run: (§2)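 Human SQS in extracts of E. coli BL21(DE3 pLysS) carrying pHSS16, assayed under the same conditions as the L. major enzyme. Buffer: phosphate pH 7.4, MgCl2, CHAPS, Tween 80, DTT, BSA, and NADPH with a regenerating system. Substrate 0.5 μM radiolabelled farnesyl pyrophosphate. Squalene band radioactivity counted by scintillation.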

Leishmania amazonensis [5] = experiment: Antileishmanial activity against Leishmania mexicana amazonensis promastigotes by trypan blue exclusion method; assay type: functional, organism-based
How it was run: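 L. mexicana amazonensis promastigotes cultured in liver infusion-tryptose medium with lactalbumin and 10% FCS at 26°C, unagitated. Cultures started at 2 × 10⁶ cells/ml and drug added at 0.5–1 × 10⁷ cells/ml. Density counted by electronic particle counter and hemocytometer. Viability by trypan blue exclusion. Triplicate growth experiments.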

Leishmania amazonensis [6] = experiment: Inhibition of sterol biosynthesis in Leishmania mexicana amazonensis promastigotes assessed as reduction in exogenous cholesterol level at 1 uM after 96 hrs by gas-liquid chromatography; assay type: functional; design: scale not given: the % may be the effect or the level left
How it was run: (§3)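 L. mexicana promastigotes exposed to compound for 96 h. Total lipids extracted and neutral sterols separated from polar lipids by silicic acid column chromatography. Sterols analysed by TLC and by quantitative capillary gas-liquid chromatography with mass spectrometry. Composition expressed as mass % of free sterols, compared with untreated control.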

Leishmania amazonensis [7] = experiment: Inhibition of sterol biosynthesis in Leishmania mexicana amazonensis promastigotes assessed as reduction in endogenous 5-dehydro episterol level at 1 uM after 96 hrs by gas-liquid chromatography; assay type: functional; design: scale not given: the % may be the effect or the level left; how it was run: as §3
Leishmania amazonensis [8] = experiment: Inhibition of sterol biosynthesis in Leishmania mexicana amazonensis promastigotes assessed as reduction in endogenous episterol level at 1 uM after 96 hrs by gas-liquid chromatography; assay type: functional; design: scale not given: the % may be the effect or the level left; how it was run: as §3
Leishmania donovani = experiment: Antileishmanial activity against Leishmania donovani MHOM/ET/67/L82 axenic amastigotes after 72 hrs by resazurin assay; assay type: functional, organism-based; settings: MHOM/ET/67/L82, 72 h
How it was run: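 L. donovani MHOM/ET/67/L82 amastigotes grown axenically at 37°C in synthetic minimal medium at pH 5.4 with 10% heat-inactivated FBS under 5% CO2. 1 × 10⁵ amastigotes per well with seven threefold dilutions, 30 to 0.041 μg/ml. After 72 h, resazurin added for 2–4 h more. Fluorescence read at ex 536/em 588 nm. IC50 taken from sigmoidal curve. Run in duplicate, with an independent repeat for actives.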

L6 = experiment: Cytotoxicity against rat L6 cells after 72 hrs by resazurin assay; assay type: cell-based; settings: L6, 72 h
How it was run: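 L-6 cells seeded at 4 × 10⁴ cells/ml in RPMI 1640 with 10% FBS and 2 mM L-glutamine. After 24 h, medium replaced with serial drug dilution and incubated for 72 h at 37°C in 5% CO2. Resazurin added for 2–4 h, fluorescence read at ex 536/em 588 nm. IC50 from sigmoidal curve. Duplicate, with an independent repeat for actives.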

Trypanosoma cruzi = experiment: Antitrypanosomal activity against trypomastigotes of Trypanosoma cruzi Tulahuen C2C4 containing lacZ gene in rat L6 cells after 4 days by chlorophenol red-beta-D-galactopyranoside/Nonidet assay; assay type: functional, organism-based; settings: Tulahuen C2C4, L6, 96 h
How it was run: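 L-6 rat myoblasts seeded at 2,000 cells/well in RPMI 1640 with 10% FBS and 2 mM L-glutamine. After 24 h, 5,000 T. cruzi Tulahuen C2C4 lacZ trypomastigotes added with serial drug dilution. Incubated at 37°C in 5% CO2 for 4 days. CPRG/Nonidet substrate added and colour read at 540 nm after 2–4 h. IC50 from sigmoidal curve. Duplicate determinations.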

[9] = tested on: Trypanosoma brucei rhodesiense; experiment: Trypanocidal activity against Trypanosoma brucei rhodesiense STIB 900 bloodstream form after 72 hrs by resazurin assay; assay type: functional, organism-based; settings: STIB 900, 72 h
How it was run: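 T. b. rhodesiense STIB 900 bloodstream forms in MEM with 2-mercaptoethanol and 15% heat-inactivated horse serum, with serial drug dilutions. Incubated 72 h at 37°C in 5% CO2. Resazurin added for 2–4 h more, fluorescence read at ex 536/em 588 nm. IC50 from sigmoidal curve. Duplicate, with an independent repeat for actives.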

Plasmodium falciparum = experiment: Antiplasmodial activity after 48 hrs against chloroquine and pyrimethamine-resistant Plasmodium falciparum K1 in human erythrocytes by [3H]hypoxanthine uptake; assay type: functional, organism-based
How it was run: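 P. falciparum K1 in human red cells in RPMI 1640 with 5% Albumax, exposed to serial drug dilutions. Incubated 48 h at 37°C under reduced oxygen, then 0.5 μCi [³H]hypoxanthine per well for 24 h more. Cells harvested onto glass-fibre filters and counted by scintillation. Result expressed as % of untreated control, with IC50 from sigmoidal curve. Duplicate, plus an independent repeat for actives.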

Leishmania amazonensis [10] = experiment: Inhibition of sterol biosynthesis in Leishmania mexicana amazonensis promastigotes assessed as reduction in endogenous episterol level at 0.3 uM after 96 hrs by gas-liquid chromatography; assay type: functional; design: scale not given: the % may be the effect or the level left; how it was run: as §1
Leishmania amazonensis [11] = experiment: Inhibition of sterol biosynthesis in Leishmania mexicana amazonensis promastigotes assessed as reduction in endogenous episterol level at 0.1 uM after 96 hrs by gas-liquid chromatography; assay type: functional; design: scale not given: the % may be the effect or the level left; how it was run: as §3
Leishmania amazonensis [12] = experiment: Inhibition of sterol biosynthesis in Leishmania mexicana amazonensis promastigotes assessed as reduction in endogenous 5-dehydro episterol level at 0.1 uM after 96 hrs by gas-liquid chromatography; assay type: functional; design: scale not given: the % may be the effect or the level left; how it was run: as §3
Leishmania amazonensis [13] = experiment: Inhibition of sterol biosynthesis in Leishmania mexicana amazonensis promastigotes assessed as reduction in exogenous cholesterol level at 0.1 uM after 96 hrs by gas-liquid chromatography; assay type: functional; design: scale not given: the % may be the effect or the level left; how it was run: as §3
Squalene synthase [14] = target: T2, Squalene synthase; experiment: Inhibition of human recombinant squalene synthase expressed in Escherichia coli BL21(DE3 pLysS) up to 1 uM by liquid scintillation counter; how it was run: as §2
Leishmania amazonensis [15] = experiment: Inhibition of sterol biosynthesis in Leishmania mexicana amazonensis promastigotes assessed as reduction in endogenous cholesta-5,7,24-trien-3beta-ol level at 3 uM after 96 hrs by gas-liquid chromatography; assay type: functional; design: scale not given: the % may be the effect or the level left; how it was run: as §3
Leishmania amazonensis [16] = experiment: Inhibition of sterol biosynthesis in Leishmania mexicana amazonensis promastigotes assessed as reduction in endogenous cholesta-5,7,24-trien-3beta-ol level at 1 uM after 96 hrs by gas-liquid chromatography; assay type: functional; design: scale not given: the % may be the effect or the level left; how it was run: as §3
Leishmania amazonensis [17] = experiment: Inhibition of sterol biosynthesis in Leishmania mexicana amazonensis promastigotes assessed as reduction in exogenous cholesterol level at 3 uM after 96 hrs by gas-liquid chromatography; assay type: functional; design: scale not given: the % may be the effect or the level left; how it was run: as §3
Leishmania amazonensis [18] = experiment: Inhibition of sterol biosynthesis in Leishmania mexicana amazonensis promastigotes assessed as reduction in endogenous 5-dehydro episterol level at 3 uM after 96 hrs by gas-liquid chromatography; assay type: functional; design: scale not given: the % may be the effect or the level left; how it was run: as §3
Leishmania amazonensis [19] = experiment: Inhibition of sterol biosynthesis in Leishmania mexicana amazonensis promastigotes assessed as reduction in endogenous episterol level at 3 uM after 96 hrs by gas-liquid chromatography; assay type: functional; design: scale not given: the % may be the effect or the level left; how it was run: as §3
Leishmania amazonensis [20] = experiment: Inhibition of sterol biosynthesis in Leishmania mexicana amazonensis promastigotes assessed as reduction in endogenous cholesta-7,24-dien-3beta-ol level at 1 uM after 96 hrs by gas-liquid chromatography; assay type: functional; design: scale not given: the % may be the effect or the level left; how it was run: as §3
Leishmania amazonensis [21] = experiment: Inhibition of sterol biosynthesis in Leishmania mexicana amazonensis promastigotes assessed as reduction in endogenous cholesta-7,24-dien-3beta-ol level at 3 uM after 96 hrs by gas-liquid chromatography; assay type: functional; design: scale not given: the % may be the effect or the level left; how it was run: as §3
Leishmania amazonensis [22] = experiment: Inhibition of sterol biosynthesis in Leishmania mexicana amazonensis promastigotes assessed as reduction in exogenous cholesterol level at 10 uM after 96 hrs by gas-liquid chromatography; assay type: functional; design: scale not given: the % may be the effect or the level left; how it was run: as §3

SMILES | Activity (Leishmania amazonensis [1]) | Activity (Leishmania amazonensis [2]) | IC50 [3] | MIC (Leishmania amazonensis [5]) | Activity (Leishmania amazonensis [6]) | Activity (Leishmania amazonensis [7]) | Activity (Leishmania amazonensis [8]) | IC50 (Leishmania donovani) | IC50 (L6) | IC50 (Trypanosoma cruzi) | IC50 [9] | IC50 (Plasmodium falciparum) | Activity (Leishmania amazonensis [10]) | Activity (Leishmania amazonensis [15]) | Activity (Leishmania amazonensis [16]) | Activity (Leishmania amazonensis [17]) | Activity (Leishmania amazonensis [18]) | Activity (Leishmania amazonensis [19]) | Activity (Leishmania amazonensis [21]) | also measured
COc1ccc2cc(C3=CN4CCC3CC4)ccc2c1 | 72.7% | 13.9% | 0.49 µM | 0.3 µM (≈ 0.0796 µg/mL) | 41.2% | 43% | 15.8% | 1.4 µM | 98.8 µM | 10.2 µM | 2.2 µM | 9 µM | 13.4% | – | – | – | – | – | – | IC50 (Squalene synthase [4]): 2.8 µM
C(=C1/CN2CCC1CC2)/c1ccc(-c2ccccc2)cc1 | 18.1% | 36.7% | > 1 µM | 0.3 µM (≈ 0.0826 µg/mL) | – | – | – | 41.3 µM | 13.4 µM | 1.8 µM | 0.7 µM | 3.1 µM | 33.3% | – | – | – | – | – | – | Activity (Leishmania amazonensis [11]): 42.2%; Activity (Leishmania amazonensis [12]): 26.4%; Activity (Leishmania amazonensis [13]): 31.4%; IC50 (Squalene synthase [14]): Not Active
OC[C@H]1CC2CCN1C[C@@H]2C#Cc1ccc(-c2ccccc2)cc1 (some centres not stated) | – | – | > 1 µM | 10 µM (≈ 3.17 µg/mL) | 15.4% | 49.3% | 7.6% | 33.7 µM | 11 µM | 5.8 µM | 0.5 µM | 1.4 µM | – | 32.7% | 20.1% | 14% | 36% | 6.6% | 10.7% | Activity (Leishmania amazonensis [20]): 7.6%; Activity (Leishmania amazonensis [22]): >99%
CC(C)(C)[Si](C)(C)Oc1ccc(C2=CN3CCC2CC3)cc1 | – | – | > 1 µM | 3 µM (≈ 0.947 µg/mL) | 29.2% | 54.7% | 7.1% | 31.1 µM | 23.8 µM | 16.3 µM | 2.1 µM | 4.1 µM | – | 10.7% | 9% | 55.4% | 21.2% | 7.9% | 4.8% | –
